Published values of several laboratories.
Lines come from different studies, so protocols differ.
Target: Muscle, skeletal receptor tyrosine-protein kinase (MUSK, Homo sapiens, UniProt O15146)
Sequence (O15146 24-869, as in one of the studies): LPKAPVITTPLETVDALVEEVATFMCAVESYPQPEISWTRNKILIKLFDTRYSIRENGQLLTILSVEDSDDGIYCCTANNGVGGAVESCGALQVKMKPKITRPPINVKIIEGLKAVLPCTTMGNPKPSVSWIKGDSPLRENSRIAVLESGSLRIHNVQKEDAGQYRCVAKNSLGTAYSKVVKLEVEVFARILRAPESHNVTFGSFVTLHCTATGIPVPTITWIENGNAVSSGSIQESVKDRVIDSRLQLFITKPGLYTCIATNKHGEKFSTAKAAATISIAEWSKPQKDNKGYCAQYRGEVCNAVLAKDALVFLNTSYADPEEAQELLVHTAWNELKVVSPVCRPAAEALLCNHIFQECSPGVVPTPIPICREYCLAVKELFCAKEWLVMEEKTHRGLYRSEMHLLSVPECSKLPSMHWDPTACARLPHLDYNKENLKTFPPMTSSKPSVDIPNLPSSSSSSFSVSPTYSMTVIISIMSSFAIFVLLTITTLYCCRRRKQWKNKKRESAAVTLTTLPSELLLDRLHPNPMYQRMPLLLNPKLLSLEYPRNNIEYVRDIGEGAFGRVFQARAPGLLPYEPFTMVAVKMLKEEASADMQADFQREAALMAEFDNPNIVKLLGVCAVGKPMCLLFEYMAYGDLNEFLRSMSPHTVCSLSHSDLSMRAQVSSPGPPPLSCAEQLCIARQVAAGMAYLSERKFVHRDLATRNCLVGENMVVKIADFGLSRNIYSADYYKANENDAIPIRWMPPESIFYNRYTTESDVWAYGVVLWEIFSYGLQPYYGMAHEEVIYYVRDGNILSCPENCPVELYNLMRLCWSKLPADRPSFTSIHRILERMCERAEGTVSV

SMILES	assay	conditions	endpoint	value
CC(C)S(=O)(=O)c1ccc2nccc(Nc3ccc4sc(C5CCCC5)nc4c3)c2c1	enzyme activity, inhibitor	1 µM	activity vs control	101%
CCCCC(=O)Nc1ccc(-c2ccc3ncn(CCC)c(=O)c3c2)cn1	binding, competition with immobilised ligand	0.5 µM	remaining binding	93%
C=CC(=O)N1CCC([C@@H]2CCNc3c(C(N)=O)c(-c4ccc(Oc5ccccc5)cc4)nn32)CC1	enzyme activity, inhibitor	1 µM	inhibition	16%
CN1CCN(C(=O)c2ccc(NC(=O)Nc3ccc(N(C)c4ccnc(Nc5ccc(CS(C)(=O)=O)cc5)n4)cc3)cc2)CC1	binding, competition with immobilised ligand	1 µM	remaining binding	11%
C#Cc1cc(-c2cc(Nc3nc(N[C@@H](C)c4ccc(F)cn4)ncc3Cl)n[nH]2)ccc1C=O	enzyme activity, inhibitor	0.2 µM	inhibition	100%
CO[C@@H]1[C@H](N(C)C(=O)c2ccccc2)C[C@H]2O[C@]1(C)n1c3ccccc3c3c4c(c5c6ccccc6n2c5c31)C(=O)NC4	enzyme activity, inhibitor	1 µM	inhibition	0%
Cc1ccc(NC(=O)c2ccnc(C(F)(F)F)c2)cc1-c1cc(OCCO)nc(N2CCOCC2)c1	binding, competition with immobilised ligand	1 µM	remaining binding	91%
C1=C/COCc2cc(ccc2OCCN2CCCC2)Nc2nccc(n2)-c2cccc(c2)COC/1	binding	0.1 µM	remaining binding	89%
